ChEMBL document CHEMBL5154918, “Synthesis and Biological Characterization of a Series of 2-Sulfonamidebenzamides as Allosteric Modulators of MrgX1” (ACS Med Chem Lett, 2022)

How the values were obtained:
[1] = Tmax in mouse at 2 mg/kg, ip administered as discrete dose; assay type: ADME, organism-based; details: in vivo
Method in brief: (§1)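 Discrete (single-compound) mouse PK, dosed IP at 2 mg/kg in 10% DMSO/10% cremophor EL/30% PEG400/50% water. Plasma and brain concentrations measured; brain:plasma ratio reported.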

[2] = target: T1, Mas-related G-protein coupled receptor member X1 (Homo sapiens, UniProt Q96LB2); assay: Positive allosteric modulator activity at human MRGPRX1 expressed in HEK293 cells assessed as maximal efficacy at 5 uM in presence of BAM8-22 by Fluo4-dye based FLIPR assay relative to control; assay type: cell-based; details: filed as positive allosteric modulator
[3] = target: Histamine H1 receptor (Homo sapiens, UniProt P35367); assay: Binding affinity to H1 receptor (unknown origin)
[4] = target: Translocator protein (Homo sapiens, UniProt P30536); assay: Binding affinity to peripheral benzodiazepine receptor (unknown origin)
[5] = Microsomal stability in mouse liver microsomes assessed as intrinsic clearance; assay type: ADME, Microsome; details: read-out: CLH
Method in brief: (§2)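 Intrinsic clearance measured in human and mouse liver microsomes. Hepatic clearance predicted from it with the well-stirred organ CL model, binding terms excluded.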

[6] = Cmax in mouse at 2 mg/kg, ip administered as discrete dose; assay type: ADME, organism-based; design: dose 2 mg/kg, route ip; details: in vivo; method in brief: as §1
[7] = target: T1, Mas-related G-protein coupled receptor member X1; assay: Positive allosteric modulator activity at human MRGPRX1 expressed in HEK293 cells in presence of BAM8-22 by Fluo4-dye based FLIPR assay; assay type: cell-based
Method in brief: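 HEK293 cells expressing MrgX1. Compounds tested in the presence of 10 nM BAM8-22. Emax normalized to control compound ML382; mean ± SEM of n = 2 experiments.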

[8] = Plasma protein binding in human assessed as unbound fraction; assay type: ADME, cell-free; details: read-out: PPB
Method in brief: (§3)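 Equilibrium dialysis in human and mouse plasma; results expressed as […] fraction unbound.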

[9] = Plasma protein binding in mouse assessed as unbound fraction; assay type: ADME, cell-free; details: read-out: PPB; method in brief: as §3
[10] = Microsomal stability in human liver microsomes assessed as intrinsic clearance; assay type: ADME, Microsome; details: read-out: CLH; method in brief: as §2
[11] = Drug concentration in Sprague-Dawley rat plasma at 0.25 mg/kg measured up to 48.25 hrs; assay type: ADME, organism-based
Method in brief: (§4)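 Brain sampled on Day 2 at 0.25 h, with matching plasma, after a 0.25 mg/kg IV cassette dose (5-in-1) in male Sprague–Dawley rats. Vehicle was DMSO:PEG400:EtOH:Saline (5:48:10:37). Kp is total brain/plasma concentration ratio.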

[12] = Ratio of drug concentration in brain to plasma in mouse at 2 mg/kg, ip administered as discrete dose; assay type: ADME, organism-based; details: brain and plasma, read-out: BPR; method in brief: as §1
[13] = Half life in mouse at 2 mg/kg, ip administered as discrete dose; assay type: ADME, organism-based; details: in vivo; method in brief: as §1
[14] = Drug concentration in Sprague-Dawley rat brain at 0.25 mg/kg measured up to 48.25 hrs; assay type: ADME, organism-based; details: read-out: Ct; method in brief: as §4
[15] = Ratio of drug concentration in brain to plasma in Sprague-Dawley rat at 0.25 mg/kg measured after 15 mins; assay type: ADME, organism-based; details: brain and plasma; method in brief: as §4
[16] = Half life in Sprague-Dawley rat at 0.25 mg/kg, iv bolus injection administered as cassette dose; assay type: ADME, organism-based; details: in vivo
Method in brief: (§5)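 Male Sprague–Dawley rats, 5-in-1 cassette, 0.25 mg/kg IV of each test article in DMSO:PEG400:EtOH:Saline (5:48:10:37). Plasma sampled at 0.0833, 0.25, 0.5, 1, 3, 4, 8 and 24 h, plus Day 2 at 0.25 h post dose.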

[17] = target: D(1B) dopamine receptor (Homo sapiens, UniProt P21918); assay: Binding affinity to D5 receptor (unknown origin)
[18] = Volume of distribution at steady state in Sprague-Dawley rat at 0.25 mg/kg, iv bolus injection administered as cassette dose; assay type: ADME, organism-based; details: in vivo, read-out: Vdss; method in brief: as §5
[19] = Clearance in Sprague-Dawley rat at 0.25 mg/kg, iv bolus injection administered as cassette dose; assay type: ADME, organism-based; details: in vivo; method in brief: as §5
[20] = AUC in mouse at 2 mg/kg, ip administered as discrete dose; assay type: ADME, organism-based; design: dose 2 mg/kg, route ip; details: in vivo; method in brief: as §1
[21] = AUC in Sprague-Dawley rat at 0.25 mg/kg, iv bolus injection administered as cassette dose; assay type: ADME, organism-based; design: dose 0.25 mg/kg, route iv; details: in vivo; method in brief: as §5

T1 sequence (Q96LB2 whole entry): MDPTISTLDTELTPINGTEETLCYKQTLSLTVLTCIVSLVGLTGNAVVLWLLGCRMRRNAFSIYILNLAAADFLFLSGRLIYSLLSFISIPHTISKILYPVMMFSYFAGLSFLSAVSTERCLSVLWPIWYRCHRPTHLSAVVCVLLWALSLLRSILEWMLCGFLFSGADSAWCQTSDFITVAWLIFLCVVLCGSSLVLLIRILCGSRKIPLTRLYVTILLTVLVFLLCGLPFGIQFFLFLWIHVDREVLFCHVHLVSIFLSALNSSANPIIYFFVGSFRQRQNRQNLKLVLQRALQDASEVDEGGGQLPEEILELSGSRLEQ
Histamine H1 receptor, sequence (P35367 whole entry): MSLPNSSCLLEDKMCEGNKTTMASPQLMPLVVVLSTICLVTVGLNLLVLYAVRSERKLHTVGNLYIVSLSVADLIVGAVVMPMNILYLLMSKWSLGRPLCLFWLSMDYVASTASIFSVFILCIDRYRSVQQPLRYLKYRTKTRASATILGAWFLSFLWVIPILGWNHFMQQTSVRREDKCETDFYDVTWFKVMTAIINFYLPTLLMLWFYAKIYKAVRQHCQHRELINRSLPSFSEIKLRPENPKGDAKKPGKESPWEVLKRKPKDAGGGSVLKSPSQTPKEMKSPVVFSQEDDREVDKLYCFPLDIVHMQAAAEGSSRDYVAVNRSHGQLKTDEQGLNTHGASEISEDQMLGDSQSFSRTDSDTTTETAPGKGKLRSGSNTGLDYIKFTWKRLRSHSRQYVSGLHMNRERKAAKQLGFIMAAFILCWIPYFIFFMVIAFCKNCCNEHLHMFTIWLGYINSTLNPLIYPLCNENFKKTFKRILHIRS
Translocator protein, sequence (P30536 whole entry): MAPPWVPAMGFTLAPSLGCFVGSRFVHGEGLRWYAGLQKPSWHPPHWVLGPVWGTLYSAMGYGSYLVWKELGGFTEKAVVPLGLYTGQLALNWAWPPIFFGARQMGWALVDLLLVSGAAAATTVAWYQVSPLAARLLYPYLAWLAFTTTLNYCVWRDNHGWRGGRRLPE
D(1B) dopamine receptor, sequence (P21918 whole entry): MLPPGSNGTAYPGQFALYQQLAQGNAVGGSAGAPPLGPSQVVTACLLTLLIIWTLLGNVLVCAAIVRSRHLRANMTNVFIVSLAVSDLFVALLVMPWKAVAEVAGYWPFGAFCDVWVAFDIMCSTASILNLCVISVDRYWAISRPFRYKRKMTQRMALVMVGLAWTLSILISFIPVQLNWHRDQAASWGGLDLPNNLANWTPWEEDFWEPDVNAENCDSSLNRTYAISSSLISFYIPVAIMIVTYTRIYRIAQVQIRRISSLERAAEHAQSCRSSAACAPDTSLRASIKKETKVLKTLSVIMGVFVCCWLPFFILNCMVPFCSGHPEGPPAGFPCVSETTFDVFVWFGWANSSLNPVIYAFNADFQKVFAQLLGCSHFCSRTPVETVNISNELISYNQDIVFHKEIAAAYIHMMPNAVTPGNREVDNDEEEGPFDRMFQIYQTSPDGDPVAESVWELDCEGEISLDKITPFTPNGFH

Emax [2] [%] | Ki [3] [nM] | CLint scaled [5] [mL/min/kg] | EC50 [7] [nM] | fraction unbound [8] | fraction unbound [9] | CLint scaled [10] [mL/min/kg] | concentration at 48.25 h [11] [ng/mL] | concentration at 48.25 h [14] [ng/g] | Kp at 0.25 h [15] | half-life [16] [min] | Vd [18] [L/kg] | clearance [19] [mL/min/kg] | AUC [21] [ng·h/mL] | Compound | other results
82.2 | > 4000 | 1660 | 14 | 0.004 | 0.022 | 79.1 | 79.6 | 23.6 | 0.29 | 28.8 | 0.52 | 36.7 | 119 | CCOc1ccc(F)cc1NC(=O)c1ccccc1NS(=O)(=O)C1CC1 | Tmax [1]: 10.2 min; Ki [4]: 271 nM; Cmax [6]: 259 ng/mL; Kp [12]: 0.32; half-life [13]: 10.8 min; Ki [17]: > 4000 nM; AUC [20]: 69 ng·h/mL
106 | 1090 | 1100 | 69 | 0.003 | 0.012 | 114 | 61.5 | 35.1 | 0.57 | 25.2 | 1.2 | 63.1 | 66.2 | CCOc1ccc(F)cc1NC(=O)c1cc(C)ccc1NS(=O)(=O)C1CC1 | –
